Results: PubChem BioAssay
Inconclusive results are not listed.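 How the source made its calls, unless noted: active means RAM network inhibition above 8.4% in each of two replicates, 3 SD over the compound average; inconclusive means above 8.4% inhibition in only one replicate; inactive means 8.4% inhibition or less in each replicate.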

Columns and labels:
[1] = S. cerevisiae growth inhibition in permissive medium (OD615), pilot counter-assay for S. cerevisiae lifespan shortening project, permissive growth control (AID 705;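 active means growth inhibition above 25% in both replicates, a cutoff set 3 SD above the mean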); details: OD615, 24 h, at 10 µM, hits give high values
Procedure, shortened: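 System: S. cerevisiae with engineered DeaD lifespan system. Medium: SC raffinose/galactose permissive medium. Doses: single compound dose of 10 µM, 0.25% DMSO final. Schedule: 24 h exposure, 30 °C. Measured by: OD615 turbidity read. Read-out: growth inhibition.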

[2] = S. cerevisiae growth inhibition in restrictive medium, OD615, pilot screen, restrictive growth control, yeast lifespan reduction project (AID 706;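 active means growth inhibition above a set limit, 3 SD over mean compound inhibition, in both replicates, cut at about 43% in these data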;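 further: modified DeaD lifespan yeast strain shifted to restrictive glucose medium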); details: OD615, 48 h, at 10 µM, hits give high values
Procedure, shortened: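 Assay system – genetically modified Saccharomyces cerevisiae, DeaD replicative lifespan assay strain · Medium – CSMM-D glucose medium · Doses – 10 µM compound, 0.25% DMSO · Times – 4 h pre-incubation, 48 h exposure at 30 °C · Signal – optical density at 615 nm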

[3] = doxorubicin toxicity protection in MRP-1 cells – H69AR cells, CellTiter-Glo, duplicate, MRP-1 activator project, pilot screen (AID 807;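 active means viability increase at or above a cutoff of the median across tested compounds plus 3 SD, cut at about 8.5% in these data, passing the limit was not always enough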;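 further: compound pretreatment 18-22 h then 72 h combined with doxorubicin; 0% = doxorubicin alone and 100% = vehicle without doxorubicin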); details: H69AR viability with doxorubicin, CellTiter-Glo luminescence; at 10 µM; hits give high values
[4] = viability of HCT116 without oncogenic beta-catenin – human colon tumor cells, pilot screen (AID 823;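 active means cell viability at or below a set limit in both duplicate runs, the limit being the all-compound median minus 4 SD, cut at about 23% in these data, passing the limit was not always enough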;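 further: 0% = wells killed by 20 µM Hyamine and 100% = untreated DMSO cell wells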); details: HCT116 beta-catenin knockout viability, CellTiter-Glo, 60 h; at 10 µM; hits give low values
[5] = viability of PTEN-null HCT116 cells – cell-based, HCT116 clonal line, CellTiter-Glo, pilot screen (AID 824;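 active means viability at or below 27.92% in each of two runs, the all-compound median minus 4 SD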;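 further: 0% = 20 µM Hyamine control and 100% = vehicle cell control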); details: HCT116 PTEN-deleted viability, 60 h, at 10 µM, hits give low values
[6] = RAM pathway blockade in budding yeast – dse1pr::URA3 reporter, 5-FOA selection, pilot screen (AID 869;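 active means inhibition over a set limit, the all-compound mean plus 3 SD, in both replicate runs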;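 further: 0% = DMSO wells with no growth and 100% = 10 µM 1-NA-PP1 with full growth; RAM network block rescues cells from 5-FOA so hits raise OD615 growth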); details: S. cerevisiae dse1pr::URA3 5-FOA growth, OD615, 2 d; at 10 µM; hits give high values; strain carries analog-sensitive mutant Cbk1 kinase
[7] = RAM signaling pathway blockade in yeast – S. cerevisiae, Pdr1DBD-CYC8 efflux-inhibited sensitized strain, primary screen (AID 1298);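 further: 0% = DMSO untreated cells without growth and 100% = 10 µM 1-NA-PP1 full growth; higher means more yeast growth rescued from 5-FOA killing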; details: S. cerevisiae cbk1-as DSE1-URA3 strain, 5-FOA growth OD615, 2 d; at 50 µM; hits give high values

Cc1oc(-c2ccc(Cl)cc2)nc1CN1CCCC(C(=O)N2CCN(C(=O)c3ccco3)CC2)C1 (stereo unspecified)
inactive: growth inhibition [1] -8.52% | growth inhibition [2] -14.5% | viability increase [3] -4.07% | viability [4] 33.8% | viability [5] 54.6% | inhibition [6] -0.38% | RAM network inhibition [7] 7.1%

c1ccc(CSc2nnc(-c3ccncc3)o2)cc1
inactive: growth inhibition [1] -3.77% | growth inhibition [2] 9.8% | viability increase [3] -2.83% | viability [4] 109% | viability [5] 96.3% | inhibition [6] 0.73% | RAM network inhibition [7] 1.96%

O=C1CCCN1CC(CN1CCOCC1)Sc1nc2ccccc2c(=O)n1-c1ccccc1 (stereo unspecified)
inactive: growth inhibition [1] -2.25% | growth inhibition [2] -6.07% | viability increase [3] -6.36% | viability [4] 92.1% | viability [5] 97.3% | inhibition [6] 1.88% | RAM network inhibition [7] 1.94%

CCOc1cc(/C=N/n2cnnc2)ccc1OCC(=O)Nc1ccccc1OC
inactive: growth inhibition [1] 0.995% | growth inhibition [2] 0.62% | viability increase [3] -1.37% | viability [4] 101% | viability [5] 95.7% | inhibition [6] 1.91% | RAM network inhibition [7] 2.52%

CCN1CCN(CCCNC(=O)c2ccc3c(c2)NC(=O)c2ccccc2S3)CC1
inactive: growth inhibition [1] -15.9% | growth inhibition [2] -14.5% | viability increase [3] -2.37% | viability [4] 90.6% | viability [5] 95.4% | inhibition [6] 0.905% | RAM network inhibition [7] 5.84%

CC1CCC(NC(=O)c2cc3c(=O)n(C)c4ccccc4c3n2C)CC1 (stereo unspecified)
inactive: growth inhibition [1] -12.8% | growth inhibition [2] -9.28% | viability increase [3] -4.41% | viability [4] 76.8% | viability [5] 66% | inhibition [6] 2.25% | RAM network inhibition [7] 4.58%

COc1ccc(N2CSC3=C(C#N)C(c4cccc(OC)c4OC)CC(=O)N3C2)cc1 (stereo unspecified)
inactive: growth inhibition [1] -1.74% | growth inhibition [2] 26.5% | viability increase [3] -4.01% | viability [4] 95.6% | viability [5] 92.6% | inhibition [6] 1.48% | RAM network inhibition [7] 3.83%

COc1c2c(nc3ccccc13)OC(C(C)(O)COC(C)=O)C2 (stereo unspecified)
inactive: growth inhibition [1] -2.59% | growth inhibition [2] 5.38% | viability increase [3] -1.44% | viability [4] 98.6% | viability [5] 95.7% | inhibition [6] 0.275% | RAM network inhibition [7] 1.41%

Cc1ccc(Nc2cc(C)nc3nc(C)nn23)cc1
inactive: growth inhibition [1] -3.6% | growth inhibition [2] -11.9% | viability increase [3] -3.16% | viability [4] 97.4% | viability [5] 95.7% | inhibition [6] 2.35% | RAM network inhibition [7] 3.26%

Cc1cc(C(=O)NCC(c2ccco2)N(C)C)no1 (stereo unspecified)
inactive: growth inhibition [1] -3.54% | growth inhibition [2] -10.7% | viability increase [3] -2.83% | viability [4] 98.1% | viability [5] 99.6% | inhibition [6] 1.4% | RAM network inhibition [7] 8.39%

COc1ccc(-c2nc(CS(=O)CC(=O)NCc3ccco3)c(C)o2)cc1OC (stereo unspecified)
inactive: growth inhibition [1] 1.38% | growth inhibition [2] -5.82% | viability increase [3] -4.57% | viability [4] 83.4% | viability [5] 84.6% | inhibition [6] 0.205% | RAM network inhibition [7] 4.18%

CCC(C)N1C(=O)CCC1C(=O)NCc1ccc2c(c1)OCO2 (stereo unspecified)
inactive: growth inhibition [1] -0.51% | growth inhibition [2] -0.82% | viability increase [3] -3.05% | viability [4] 102% | viability [5] 97.2% | inhibition [6] 2.33% | RAM network inhibition [7] 4.46%

CCCCNC(=O)c1ccc(CS(=O)(=O)c2ccc(OC)cc2)o1
inactive: growth inhibition [1] -14.2% | growth inhibition [2] -23% | viability increase [3] -0.64% | viability [4] 107% | viability [5] 97.8% | inhibition [6] 0.45% | RAM network inhibition [7] 2.18%

CCOc1ccc(C2CC(c3ccccc3C)n3ncnc3N2)cc1 (stereo unspecified)
inactive: growth inhibition [1] -6.31% | growth inhibition [2] 13.4% | viability increase [3] -1.48% | viability [4] 87.3% | viability [5] 77.4% | inhibition [6] 1.83% | RAM network inhibition [7] -1.78%

COCCCNC(=O)Cn1nnc(-c2ccc(NC(=O)c3ccc(F)cc3)cc2)n1
inactive: growth inhibition [1] -9.11% | growth inhibition [2] -28.5% | viability increase [3] 0.73% | viability [4] 99.7% | viability [5] 96.8% | inhibition [6] 0.705% | RAM network inhibition [7] 4.54%

COCCN1C=C(C(=O)OC)C(c2cc(Br)c(OC)c(OC)c2)C(C(=O)OC)=C1
inactive: growth inhibition [1] 1.89% | growth inhibition [2] -0.035% | viability increase [3] -2.7% | viability [4] 80.8% | viability [5] 71.9% | inhibition [6] 2.16% | RAM network inhibition [7] 8.73%

O=C1C2CCCN2C(c2ccc(F)cc2)N1c1cccc(Cl)c1 (stereo unspecified)
inactive: growth inhibition [1] -1.56% | growth inhibition [2] 0.01% | viability increase [3] -0.91% | viability [4] 102% | viability [5] 99.6% | inhibition [6] 0.63% | RAM network inhibition [7] 2.38%

CCc1cccc(C)c1NC(=O)C1CCCO1 (stereo unspecified)
inactive: growth inhibition [1] -5.15% | growth inhibition [2] -1.12% | viability increase [3] -3.29% | viability [4] 87.3% | viability [5] 88.1% | inhibition [6] 0.695% | RAM network inhibition [7] 3.57%

COCCn1c(CN(C)Cc2ccccc2)nc2c1c(=O)n(C)c(=O)n2C
inactive: growth inhibition [1] -5.71% | growth inhibition [2] 8.7% | viability increase [3] 0.55% | viability [4] 87.8% | viability [5] 91.5% | inhibition [6] 3.04% | RAM network inhibition [7] 1.53%

COc1ccc(Nc2oc(COc3ccccc3F)nc2C#N)cc1
inactive: growth inhibition [1] -10.6% | growth inhibition [2] 11.6% | viability increase [3] -7.35% | viability [4] 51.3% | viability [5] 53.3% | inhibition [6] 2.25% | RAM network inhibition [7] 3.24%

COc1ccc(N2C(=O)C3CCCN3C2c2ccc(C)cc2)cc1 (stereo unspecified)
inactive: growth inhibition [1] -2.01% | growth inhibition [2] 2.53% | viability increase [3] -1.95% | viability [4] 97.6% | viability [5] 99.2% | inhibition [6] 1.94% | RAM network inhibition [7] -1.51%

c1cc(-c2nnc3n2CCC3)[nH]n1
inactive: growth inhibition [1] 1.95% | growth inhibition [2] -0.075% | viability increase [3] -2.22% | viability [4] 95.9% | viability [5] 104% | inhibition [6] 1.51% | RAM network inhibition [7] 2.34%

CC1CN(C(c2cccs2)c2sc3ncnn3c2O)CC(C)O1 (stereo unspecified)
inactive: growth inhibition [1] -15% | growth inhibition [2] -4.9% | viability increase [3] 0.14% | viability [4] 101% | viability [5] 97.8% | inhibition [6] 2.26% | RAM network inhibition [7] 4.47%

COc1ccc(OC)c(NC(=O)c2ccc(CN3CCOCC3)cc2)c1
inactive: growth inhibition [1] 9.65% | growth inhibition [2] 0.145% | viability increase [3] 0.88% | viability [4] 104% | viability [5] 111% | inhibition [6] 1.52% | RAM network inhibition [7] 4.85%

NCCCC(=O)N1c2ccccc2Sc2ccccc21
inactive: growth inhibition [1] -16% | growth inhibition [2] 3.53% | viability increase [3] -2.97% | viability [4] 73.2% | viability [5] 73.9% | inhibition [6] 2.5% | RAM network inhibition [7] 0.52%

Cc1ccc(CC2S/C(=C(/C#N)C(=O)NCc3ccco3)N(c3ccccc3)C2=O)cc1 (stereo unspecified)
inactive: growth inhibition [1] 1.42% | growth inhibition [2] 2.41% | viability increase [3] -7.76% | viability [4] 45% | viability [5] 60.6% | inhibition [6] 0.44% | RAM network inhibition [7] 1.64%

O=C(Nc1ccccc1Cl)N1CCN(c2ccccn2)CC1
inactive: growth inhibition [1] -6.09% | growth inhibition [2] -5.88% | viability increase [3] -0.46% | viability [4] 103% | viability [5] 109% | inhibition [6] 1.91% | RAM network inhibition [7] 4.61%

CC1CCCN(C(=O)CNC(=O)Cn2ccc3ccccc3c2=O)C1 (stereo unspecified)
inactive: growth inhibition [1] -10.8% | growth inhibition [2] -1.01% | viability increase [3] -1.73% | viability [4] 99.5% | viability [5] 94.5% | inhibition [6] 2.08% | RAM network inhibition [7] 2.25%

COc1ccc(C2CC(C(F)(F)F)n3nc(C(=O)O)c(Cl)c3N2)cc1OC (stereo unspecified)
inactive: growth inhibition [1] -2.51% | growth inhibition [2] -1.92% | viability increase [3] 0.25% | viability [4] 105% | viability [5] 97.6% | inhibition [6] 0.77% | RAM network inhibition [7] 2.86%

COc1ccc(-n2nnc3c(=O)n(CC(=O)N4CCC(Cc5ccccc5)CC4)cnc32)cc1
inactive: growth inhibition [1] 0.065% | growth inhibition [2] -3.95% | viability increase [3] -1.03% | viability [4] 80.2% | viability [5] 80.3% | inhibition [6] 2.54% | RAM network inhibition [7] 5.24%

CCN(CC)S(=O)(=O)c1ccc2c3c(cccc13)C(=O)N2
inactive: growth inhibition [1] -12.1% | growth inhibition [2] -11.4% | viability increase [3] -4.61% | viability [4] 97.1% | viability [5] 96.8% | inhibition [6] 2.06% | RAM network inhibition [7] 4.63%

CCOC(=O)c1[nH]c2ccccc2c1NC(=O)c1ccc2c(c1)OCO2
inactive: growth inhibition [1] -2.92% | growth inhibition [2] -6.88% | viability increase [3] -4.72% | viability [4] 85.6% | viability [5] 85.6% | inhibition [6] 1.8% | RAM network inhibition [7] 2.88%

N#CC1=C(N)Oc2n[nH]c(-c3ccccc3)c2C1c1cccc(OC(=O)N2CCOCC2)c1 (stereo unspecified)
inactive: growth inhibition [1] -12.4% | growth inhibition [2] 2.86% | viability increase [3] -2.68% | viability [4] 97.6% | viability [5] 104% | inhibition [6] 2.34% | RAM network inhibition [7] 5.62%
